Assay results from ChEMBL document CHEMBL3734685, “2-Aminopyrimidines as dual adenosine A1/A2A antagonists” (Eur J Med Chem, 2015).
Calls of active or inactive are those of the source. No cut-off for these calls is given here.

Experiments:
Adenosine receptor A2a = Adenosine receptor A2a (Rattus norvegicus, UniProt P30543); experiment: Displacement of [3H]NECA from adenosine A2A receptor in Sprague-Dawley rat striatal membranes after 1 hr by scintillation counting analysis; design: species or system Striatum, Membrane
Sequence of Adenosine receptor A2a (P30543 whole entry): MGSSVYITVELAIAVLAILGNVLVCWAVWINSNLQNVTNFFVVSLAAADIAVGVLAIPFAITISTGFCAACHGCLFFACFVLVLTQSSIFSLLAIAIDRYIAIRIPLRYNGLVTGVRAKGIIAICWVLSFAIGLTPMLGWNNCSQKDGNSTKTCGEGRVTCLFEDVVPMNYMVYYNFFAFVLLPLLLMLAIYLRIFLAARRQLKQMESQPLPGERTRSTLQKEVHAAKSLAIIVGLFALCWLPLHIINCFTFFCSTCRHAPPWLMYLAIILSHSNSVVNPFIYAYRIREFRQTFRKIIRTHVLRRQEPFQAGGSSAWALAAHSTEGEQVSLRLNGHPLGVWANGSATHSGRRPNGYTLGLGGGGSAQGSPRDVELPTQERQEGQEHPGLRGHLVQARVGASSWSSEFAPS

Adenosine receptor A1 = target: T1, Adenosine receptor A1 (Rattus norvegicus, UniProt P25099); experiment: Displacement of [3H]DPCPX from adenosine A1 receptor in Sprague-Dawley rat whole brain membranes after 1 hr by scintillation counting analysis; design: species or system Membrane
T1 sequence (P25099 whole entry): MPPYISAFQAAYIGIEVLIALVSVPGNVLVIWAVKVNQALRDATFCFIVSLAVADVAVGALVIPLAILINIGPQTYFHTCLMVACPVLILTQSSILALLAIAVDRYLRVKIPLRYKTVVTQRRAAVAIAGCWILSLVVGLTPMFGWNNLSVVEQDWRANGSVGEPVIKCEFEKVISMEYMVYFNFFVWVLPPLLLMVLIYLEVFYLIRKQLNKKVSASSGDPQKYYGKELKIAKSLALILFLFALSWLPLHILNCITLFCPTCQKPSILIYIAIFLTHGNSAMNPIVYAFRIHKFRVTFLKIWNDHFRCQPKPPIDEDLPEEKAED
How it was run: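 Male rat whole-brain homogenate in 50 mM Tris (pH 7.7), ~5 mg original tissue per incubation, with 0.1 units adenosine deaminase and 0.1 nM [3H]DPCPX. Incubated 1 h, filtered on GF/B, counted by scintillation. IC50 from one-site competition, converted to Ki by Cheng-Prusoff. Duplicates, mean ± SEM.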

Rattus norvegicus [1] = organism: Rattus norvegicus; experiment: Selectivity index, ratio of Ki for adenosine A2A receptor in Sprague-Dawley rat striatal membranes to Ki for adenosine A1 receptor in Sprague-Dawley rat whole brain membranes
How it was run: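 Ratio of two Ki values. A2A: rat striatal membranes (~10 mg tissue) in 50 mM Tris pH 7.7 with 10 mM MgCl2, 0.2 units adenosine deaminase, 50 nM CPA and 4 nM [3H]NECA. A1: whole-brain membranes with [3H]DPCPX 0.1 nM. Test compound 0–100 µM, 1 h incubation, filtration and scintillation counting. Non-specific binding with 100 µM CPA. Duplicate determinations.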

[2] = Cytotoxicity against human HeLa cells assessed as cell viability at 1 uM after 24 hrs by MTT assay; type: cell-based; settings: read-out: Activity
How it was run: (§1)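 HeLa cells grown to confluence in DMEM with 10% FBS, penicillin/streptomycin and fungizone at 37 °C, 10% CO2. Seeded at 500 000 cells/well, then after 24 h switched to serum-free DMEM with test compound (DMSO stocks, filtered). Exposure lasted 24 h at 37 °C. Read-out was MTT 0.5%, 2 h in the dark, formazan dissolved in isopropanol, absorbance 560. Formic-acid lysis set 0% viability and untreated wells 100%. Triplicate, mean ± SD.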

[3] = Cytotoxicity against human HeLa cells assessed as cell viability at 10 uM after 24 hrs by MTT assay; type: cell-based; settings: read-out: Activity; how it was run: as §1
Rattus norvegicus [4] = experiment: Reduction in haloperiodol induced catalepsy time in Sprague-Dawley rat at 1 to 2 mg/kg, ip dosed 30 mins after halperiodol challenge measured 60 mins after halperiodol challenge
Rattus norvegicus [5] = experiment: Reduction in haloperiodol induced catalepsy time in Sprague-Dawley rat at 0.1 to 2 mg/kg, ip dosed 30 mins after halperiodol challenge measured 60 mins after halperiodol challenge

SMILES	Ki (Adenosine receptor A2a) [nM]	Ki (Adenosine receptor A1) [nM]	Ratio Ki (Rattus norvegicus [1])	viability at 24 h, 1 µM [2] [%]	viability at 24 h, 10 µM [3] [%]	Activity (Rattus norvegicus [4])	Activity (Rattus norvegicus [5])
Cc1ccc(-c2cc(-c3cccc(C(=O)N4CCN(C)CC4)c3)nc(N)n2)o1	16.3	136	0.1	107	76.8	Active	–
CCN1CCN(C(=O)c2cccc(-c3cc(-c4ccc(C)o4)nc(N)n3)c2)CC1	30.9	37.5	0.8	65.7	60.1	–	–
Cc1ccc(-c2cc(-c3cccc(C(=O)N4CCOCC4)c3)nc(N)n2)o1	29.3	52.1	0.6	98.6	81.7	–	–
Nc1nc(-c2ccc(F)cc2)cc(-c2ccco2)n1	257	158	1.6	–	–	–	–
Cc1ccc(-c2cc(-c3cccc(C(=O)N4CCCCC4)c3)nc(N)n2)o1	6.34	9.54	0.7	64.3	61.6	–	Active
Cc1ccc(-c2cc(-c3cccc(Cl)c3)nc(N)n2)o1	399	129	3.1	–	–	–	–
COc1cccc(-c2cc(-c3ccc(C)o3)nc(N)n2)c1	409	145	2.8	–	–	–	–
COc1ccc(-c2cc(-c3ccc(C)o3)nc(N)n2)cc1OC	2780	650	4.3	–	–	–	–

Further compounds by falling Ki (Adenosine receptor A2a), results first:

Ki (Adenosine receptor A2a) [nM]	Ki (Adenosine receptor A1) [nM]	Ratio Ki (Rattus norvegicus [1])	SMILES	viability at 24 h, 1 µM [2] [%]	viability at 24 h, 10 µM [3] [%]	Activity (Rattus norvegicus [4])	Activity (Rattus norvegicus [5])
3320	434	7.6	Cc1ccc(-c2cc(-c3ccc(Cl)cc3)nc(N)n2)o1	–	–	–	–
948	22.8	42	Nc1nc(-c2ccccc2)cc(-c2cccc(Cl)c2)n1	–	–	–	–
249	61.4	4.1	COc1cccc(-c2cc(-c3ccco3)nc(N)n2)c1	–	–	–	–
245	39.1	6.3	Nc1nc(-c2cccc(Cl)c2)cc(-c2ccco2)n1	–	–	–	–
58.2	36.8	1.6	Cc1ccc(-c2cc(-c3cccc(C(=O)N4CCCC4)c3)nc(N)n2)o1	101	67.9	–	–
